This note sets out measurements from ChEMBL document CHEMBL1136727, “Regioselective covalent modification of hemoglobin in search of antisickling agents” (J Med Chem, 2003).

Several values for one entry are separate records, joined by “and”; a condition that tells them apart may be missing. Equal entries are not always repeated.

The target of experiment [1] is Hemoglobin subunit alpha (Homo sapiens) (UniProt P69905). The experiment can be described thus: Percent modification of human Hemoglobin alpha (100 uM) after 3h of incubation. In a few lines: (§1)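 HbA·CO at 100 μM final (tetramer) reacted with isothiocyanate at a 2:1 compound:Hb molar ratio in 50 mM ammonium acetate, pH 7.3, with 2% DMSO or buffer alone, for 3 h at 37 °C. An aliquot was diluted in acetonitrile/water with 0.2% formic acid and analysed by electrospray MS to give percent modified α- and β-subunit. Some compounds were run in triplicate.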

For experiment [2], the target named is T1, Hemoglobin HbA (Homo sapiens) (UniProt P69905+P68871). The experiment can be described thus: Ratio of compound modified hemoglobin aggregation […]. The experiment is classed as functional.
Experiment [3] concerns the target Hemoglobin subunit beta (Homo sapiens) (UniProt P68871). Nature of the experiment: Percent modification of human Hemoglobin beta (100 uM) after 3h of incubation. In a few lines:
as §1

Experiment [4] has as its target T1, Hemoglobin HbA (Homo sapiens). The experiment can be described thus: Inhibition of sickle hemoglobin aggregation using standard saturation solubility (CSAT) assay. It counts as functional. In a few lines:
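Saturation solubility (Csat) of deoxy HbS or inhibitor-modified HbS in 50 mM phosphate, pH 7.0. CO is removed by photodissociation under oxygen. HbSO2 at 35 g/dL is deoxygenated on ice with 0.9 M sodium dithionite solution, then centrifuged 1 h at 30 °C. Supernatant Hb is measured spectrophotometrically, and activity is expressed as the solubility increase over the unmodified HbS control.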

Experiment [5] has the same target. Nature of the experiment: Affinity towards oxygen by hemoglobin after modification by compound. The experiment is classed as functional.
In experiment [6] the target is Hemoglobin subunit alpha (Homo sapiens) (UniProt P69905). The experiment can be described thus: Percent modification of human hemoglobin alpha (100 uM) after 3h of incubation. In a few lines:
as §1

Experiment [7] has the same target. Nature of the experiment: Percent modification of alpha-subunit of human hemoglobin (100 uM) after 3h of incubation. In a few lines:
as §1

Sequence of Hemoglobin subunit beta (Homo sapiens) (P68871 2-147 limits assumed): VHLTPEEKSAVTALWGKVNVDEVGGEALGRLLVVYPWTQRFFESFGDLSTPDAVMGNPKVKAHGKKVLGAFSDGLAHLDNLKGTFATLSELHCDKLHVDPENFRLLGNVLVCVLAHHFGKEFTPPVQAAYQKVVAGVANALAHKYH
T1 sequence (P68871 2-147 partner limits assumed): as the sequence (P68871 2-147 limits assumed) above
T1 sequence (P69905 2-142 limits assumed): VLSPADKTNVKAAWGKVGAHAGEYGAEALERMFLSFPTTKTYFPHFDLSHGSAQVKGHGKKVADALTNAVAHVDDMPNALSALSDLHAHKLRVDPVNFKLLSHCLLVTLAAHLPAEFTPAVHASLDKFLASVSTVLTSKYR
Sequence of Hemoglobin subunit alpha (Homo sapiens) (P69905 whole entry): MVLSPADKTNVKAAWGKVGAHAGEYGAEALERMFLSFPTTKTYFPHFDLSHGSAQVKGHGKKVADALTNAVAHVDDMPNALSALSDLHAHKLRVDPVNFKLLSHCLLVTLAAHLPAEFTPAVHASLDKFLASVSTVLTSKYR

Turning to `CN(C)c1ccc(SC#N)cc1`, the Modification turned out to be 48% in experiment [1] and 10% in experiment [3]. The Csat/Co in experiment [2] worked out at 1.07. This compound also displayed a Csat in experiment [4] of 18.2 g/dL. The Co in experiment [5] turned out to be 17 g/dL.

`N#CSCCCN1CCCC1=O`: the Modification in experiment [6] is 0%; in experiment [3], 24%.

Take `CN(C)CCCCCSC#N`: the Csat/Co in experiment [2] was 1.34 and 1.35 and 1.37. For the same compound, the Csat in experiment [4] was 21.3 g/dL and 20.2 g/dL and 20.7 g/dL. For the same compound, the Co in experiment [5] was 15.9 g/dL and 15 g/dL and 15.1 g/dL.

Take `CCN(CC)CCCCSC#N`: the Csat/Co in experiment [2] is 1.3 (2×) and 1.27. Also, the Csat in experiment [4] was 20.7 g/dL and 19.1 g/dL and 19.7 g/dL. Further, the Co in experiment [5] was 15.9 g/dL and 15 g/dL and 15.1 g/dL.

Regarding `CCN(CC)CCCCCSC#N`, the Csat/Co in experiment [2] is 1.33 and 1.36 and 1.35. For the same compound, in experiment [4], the Csat is 21.1 g dl-1 and 20.4 g dl-1 (2×). For the same compound, the Co in experiment [5] is 15.9 g/dL and 15 g/dL and 15.1 g/dL.

Regarding `N#CSC1CCC(O)CC1` (stereo not given), the Modification in experiment [6] was 0%; in experiment [3], 18%.

Regarding `CN(C)CCCCSC#N`, in experiment [2], the Csat/Co was 1.23 and 1.22 and 1.27. Moreover, in experiment [4], the Csat is 18.8 g dl-1 and 19.1 g dl-1 (2×). Further, in experiment [5], the Co was 15.3 g/dL and 15.6 g/dL and 15.1 g/dL.

On to `CCN(CC)CCSC#N`, for which the Csat/Co in experiment [2] was 1.24 and 1.22 (2×). In experiment [4], the Csat was 21 g/dL and 19.8 g/dL and 20.1 g/dL. Moreover, the Co in experiment [5] was 17 g/dL and 16.2 g/dL and 16.5 g/dL.

On to `COC(CSC#N)OC`, for which the Modification in experiment [6] is 11%; in experiment [3], 33%. Moreover, the Csat/Co in experiment [2] is 1.07 (2×) and 1.04. The Csat in experiment [4] is 18.2 g/dL and 17.4 g/dL and 17.3 g/dL. Further, in experiment [5], the Co is 17 g/dL and 16.2 g/dL and 16.5 g/dL.

Turning to `CCN(CC)CCCSC#N`, the Modification in experiment [6] stood at 0%; in experiment [3], 37%. The Csat/Co in experiment [2] is 1.24 and 1.2 and 1.22. In addition, the Csat in experiment [4] was 19.9 g/dL and 19.6 g/dL and 19.7 g/dL. For the same compound, the Co in experiment [5] was 16.1 g/dL and 16.3 g/dL and 16.2 g/dL.

As to `N#CSc1ccc(CC(=O)O)cc1`, the Modification in experiment [6] is 42%; in experiment [3] it was 13%.

For the compound `N#CCCSC#N`, the values for the Modification in experiment [6] and in experiment [3] were 10% and 21%, respectively. In experiment [2], the Csat/Co is 1.08 and 1.1 and 1.09. For the same compound, the Csat in experiment [4] was 17.4 g/dL and 17.8 g/dL and 17.7 g/dL. Further, the Co in experiment [5] is 16.1 g/dL and 16.3 g/dL and 16.2 g/dL.

For `N#CSCCc1c[nH]c2ccccc12`, the results for the Modification in experiment [6] and in experiment [3] were 7% and 24%, respectively.

For the compound `N#CSCCCCCO`, in experiment [2], the Csat/Co was found to be 1.11. The Csat in experiment [4] came out at 18.8 g/dL. Also, the Co in experiment [5] was found to be 17 g/dL.

With `N#CSc1ccc(C(=O)O)c(O)c1`, the Modification in experiment [6] is 35%; in experiment [3], 3%.

On to `N#CSCCN1CCCCC1`, for which, in experiment [2], the Csat/Co is 1.24 (2×) and 1.23. Besides, the Csat in experiment [4] is 20.9 g/dL and 20.1 g/dL and 20.5 g/dL. Besides, in experiment [5], the Co is 16.8 g/dL and 16.4 g/dL and 16.5 g/dL.

On to `CCN(CC)CCNC(=O)c1ccc(SC#N)cc1`, for which the Modification is 36% and 42% in experiment [6]; 40% in experiment [1]; 17% and 16% and 15% in experiment [3].

Turning to `N#CSCCCn1ccnc1`, the Modification was 7% in experiment [6] and 13% in experiment [3]. Besides, the Csat/Co in experiment [2] was 1.21 and 1.15 and 1.18. In addition, the Csat in experiment [4] is 20.6 g/dL and 18.6 g/dL and 19.6 g/dL. In experiment [5], the Co was 17 g/dL and 16.2 g/dL and 16.5 g/dL.

Consider `N#CSc1ccc(O)cc1`, for which the results for the Modification in experiment [1] and in experiment [3] were 51% and 8%, respectively.

For `N#CSc1ccc(CCO)cc1`, the Modification in experiment [6] was 72%; in experiment [7], 72%; in experiment [1], 66%; in experiment [3], 8% and 9% (2×). For the same compound, in experiment [2], the Csat/Co was 1.1. Further, the Csat in experiment [4] turned out to be 18.7 g/dL. This compound gave a Co in experiment [5] of 17 g/dL.

For `N#CSCc1ccncc1`, the results for the Modification in experiment [6] and in experiment [3] were 6% and 58%, respectively.
